According to ChEMBL document CHEMBL4393725, “Design and synthesis of novel xanthone-triazole derivatives as potential antidiabetic agents: α-Glucosidase inhibition and glucose uptake promotion” (Eur J Med Chem, 2019):
Active and inactive are the calls of the source. The calls are words filed in the database; no cut-off is given here.

Assays:
Alpha glucosidase = Alpha glucosidase (Homo sapiens, UniProt O43451+P10253+P14410+Q2M2H8); assay: Inhibition of alpha-glucosidase (unknown origin) using PNP glucoside as substrate preincubated for 30 mins followed by substrate addition further incubated for 1 min by spectrophotometry; assay type: protein assay
How it was run: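 Yeast α-glucosidase with p-nitrophenyl-α-D-glucopyranoside substrate in 50 mM phosphate buffer, pH 6.8, with 5% v/v DMSO. Inhibitor and enzyme were preincubated for 30 min at 37 °C, then the reaction ran for 1 min at 37 °C, read at 400 nm. IC50 came from five concentrations bracketing a preliminary estimate, each measured three times in parallel; mean ± SD.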

L02 = assay: Cytotoxicity against human LO2 cells assessed as reduction in cell viability incubated for 44 hrs by MTT assay; assay type: cell-based; details: L02, 44 h
How it was run: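 LO2 human hepatocytes in DMEM with 10% FBS, penicillin and streptomycin at 37 °C, 5% CO2. Plated at 5000 cells/well for 24 h, then exposed to a range of concentrations for 44 h. MTT was added for 4 h, formazan dissolved in DMSO, and A490 read. Viability = A treated/A control × 100%. IC50 is the concentration giving 50% viability loss, as mean ± SD.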

HepG2 [1] = assay: Induction of glucose uptake in human HepG2 cells at 0.625 to 2.5 uM incubated for 24 hrs in low glucose medium; assay type: functional, cell-based
How it was run: (§1)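 HepG2 cells in high-glucose DMEM with 10% FBS and antibiotics, seeded at 5000 cells/well for 24 h. They were washed with low-glucose DMEM and PBS, then treated for 24 h in low-glucose DMEM with 2% FBS at 0.625, 1.25 or 2.5 μM. Glucose left in the medium was measured with a glucose kit. Rosiglitazone was the positive control.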

HepG2 (Homo sapiens) = assay: Cytotoxicity against human HepG2 cells assessed as effect on cell survival at 0.625 to 2.5 uM incubated for 44 hrs by MTT assay; details: HepG2, 44 h
[2] = system: Alpha-glucosidase (Saccharomyces cerevisiae); assay: Noncompetitive inhibition of alpha-glucosidase (Saccharomyces cerevisiae) at 0 to 3.5 uM using PNP glycoside as substrate preincubated for 30 mins followed by substrate addition further incubated for 1 min by Lineweaver-Burk plot analysis
HepG2 [3] = assay: Induction of glucose uptake in human HepG2 cells at 0.625 uM incubated for 24 hrs in low glucose medium relative to control; assay type: functional; how it was run: as §1
HepG2 [4] = assay: Induction of glucose uptake in human HepG2 cells at 1.25 uM incubated for 24 hrs in low glucose medium relative to control; assay type: functional; how it was run: as §1
HepG2 [5] = assay: Induction of glucose uptake in human HepG2 cells at 2.5 uM incubated for 24 hrs in low glucose medium relative to control; assay type: functional; how it was run: as §1
HepG2 [6] = assay: Induction of glucose uptake in human HepG2 cells incubated for 24 hrs in low glucose medium; assay type: functional, cell-based; how it was run: as §1
[7] = system: Alpha-glucosidase (Saccharomyces cerevisiae); assay: Noncompetitive inhibition of alpha-glucosidase (Saccharomyces cerevisiae) at 0 to 6 uM using PNP glycoside as substrate preincubated for 30 mins followed by substrate addition further incubated for 1 min by Lineweaver-Burk plot analysis
[8] = system: Alpha-glucosidase (Saccharomyces cerevisiae); assay: Noncompetitive inhibition of alpha-glucosidase (Saccharomyces cerevisiae) at 0 to 4 uM using PNP glycoside as substrate preincubated for 30 mins followed by substrate addition further incubated for 1 min by Lineweaver-Burk plot analysis
[9] = system: Alpha-glucosidase (Saccharomyces cerevisiae); assay: Noncompetitive inhibition of alpha-glucosidase (Saccharomyces cerevisiae) at 0 to 10 uM using PNP glycoside as substrate preincubated for 30 mins followed by substrate addition further incubated for 1 min by Lineweaver-Burk plot analysis
[10] = system: Alpha-glucosidase (Saccharomyces cerevisiae); assay: Noncompetitive inhibition of alpha-glucosidase (Saccharomyces cerevisiae) at 0 to 9 uM using PNP glycoside as substrate preincubated for 30 mins followed by substrate addition further incubated for 1 min by Lineweaver-Burk plot analysis
HepG2 [11] = assay: Induction of glucose uptake in human HepG2 cells at 0.625 to 2.5 uM incubated for 24 hrs in low glucose medium relative to control; assay type: functional; how it was run: as §1

Row | Compound | IC50 (Alpha glucosidase) | IC50 (L02) | Activity (HepG2 [1]) | Activity (HepG2 (Homo sapiens)) | further results
1 | COc1ccc(NC(=O)Cn2cc(COc3cc(O)c4c(=O)c5cc(Br)ccc5oc4c3)nn2)c(OC)c1 | 3.07 µM | > 100 µM | inactive | Non-Toxic | inhibition [7]: Active
2 | O=c1c2ccccc2oc2cc(O)cc(O)c12 | – | – | inactive | Non-Toxic | –
3 | O=C(Cn1cc(COc2cc(O)c3c(=O)c4ccc(O)cc4oc3c2)nn1)Nc1ccc(O)cc1O | 17.61 µM | > 100 µM | – | – | –
4 | COc1ccc(NC(=O)Cn2cc(COc3cc(OC(C)=O)c4c(=O)c5cc(Br)ccc5oc4c3)nn2)c(OC)c1 | 12.13 µM | 80.7 µM | inactive | Non-Toxic | –
5 | O=C(Cn1cc(COc2cc(O)c3c(=O)c4ccc(O)cc4oc3c2)nn1)Nc1ccc(O)c(O)c1 | 6.13 µM | > 100 µM | – | Non-Toxic | Activity (HepG2 [6]): Dose-dependent effect
6 | COc1ccc(NC(=O)Cn2cc(COc3cc(O)c4c(=O)c5ccc(OC)cc5oc4c3)nn2)c(OC)c1 | 2.06 µM | 89.1 µM | – | Non-Toxic | Activity (HepG2 [6]): Dose-dependent effect; inhibition [8]: Active
7 | COc1ccc2oc3cc(OCc4cn(CC(=O)Nc5ccc(OC)c(OC)c5)nn4)cc(OC(C)=O)c3c(=O)c2c1 | > 100 µM | 24.9 µM | – | – | –
8 | COc1ccc(NC(=O)Cn2cc(COc3cc(OC(C)=O)c4c(=O)c5cc(OC)ccc5oc4c3)nn2)c(OC)c1 | 42.6 µM | > 100 µM | – | – | –
9 | COc1ccc2c(=O)c3c(OC(C)=O)cc(OCc4cn(CC(=O)Nc5ccc(OC)c(OC)c5)nn4)cc3oc2c1 | 98.63 µM | > 100 µM | – | – | –
10 | 2-(4-(((7-bromo-1-hydroxy-9-oxo-9H-xanthen-3-yl)oxy)methyl)-1H-1,2,3-triazol-1-yl)-N-(2,4-dihydroxyphenyl)acetamide | – | – | Active | – | –
11 | CN(CCOc1ccc(CC2SC(=O)NC2=O)cc1)c1ccccn1 (stereo unspecified) [ROSIGLITAZONE] | – | – | – | – | Activity (HepG2 [11]): 50%

Further lines, with some results ahead:

Row | IC50 (Alpha glucosidase) | Compound | IC50 (L02) | Activity (HepG2 [1]) | Activity (HepG2 (Homo sapiens)) | further results
12 | 2.78 µM | COc1ccc(NC(=O)Cn2cc(COc3cc(O)c4c(=O)c5ccc(Br)cc5oc4c3)nn2)c(OC)c1 | > 100 µM | Active | Non-Toxic | inhibition [2]: Active
13 | 12.78 µM | COc1ccc(NC(=O)Cn2cc(COc3cc(OC(C)=O)c4c(=O)c5ccc(Br)cc5oc4c3)nn2)c(OC)c1 | > 100 µM | – | Non-Toxic | Activity (HepG2 [3]): 61%; Activity (HepG2 [4]): 90%; Activity (HepG2 [5]): 163%; Activity (HepG2 [6]): Dose-dependent effect
14 | > 100 µM | COc1ccc2oc3cc(OCc4cn(CC(=O)Nc5ccc(OC)c(OC)c5)nn4)cc(O)c3c(=O)c2c1 | > 100 µM | – | – | –
15 | 29.84 µM | COc1ccc(NC(=O)Cn2cc(COc3cc(O)c4c(=O)c5cc(Br)ccc5oc4c3)nn2)cc1OC | > 100 µM | – | – | –
16 | 15.9 µM | COc1ccc2c(=O)c3c(O)cc(OCc4cn(CC(=O)Nc5ccc(OC)c(OC)c5)nn4)cc3oc2c1 | > 100 µM | – | – | –
17 | 26.11 µM | COc1ccc(NC(=O)Cn2cc(COc3cc(OC(C)=O)c4c(=O)c5ccc(Br)cc5oc4c3)nn2)cc1OC | 25.9 µM | – | – | –
18 | 5.87 µM | O=C(Cn1cc(COc2cc(O)c3c(=O)c4ccc(Br)cc4oc3c2)nn1)Nc1ccc(O)cc1O | 74 µM | inactive | Non-Toxic | inhibition [9]: Active
19 | 3.17 µM | O=C(Cn1cc(COc2cc(O)c3c(=O)c4cc(Br)ccc4oc3c2)nn1)Nc1ccc(O)c(O)c1 | > 100 µM | Active | Non-Toxic | inhibition [7]: Active
20 | 7.06 µM | O=C(Cn1cc(COc2cc(O)c3c(=O)c4cc(O)ccc4oc3c2)nn1)Nc1ccc(O)c(O)c1 | > 100 µM | inactive | Non-Toxic | –
21 | 11.82 µM | COc1ccc(NC(=O)Cn2cc(COc3cc(O)c4c(=O)c5ccc(Br)cc5oc4c3)nn2)cc1OC | > 100 µM | – | – | –
22 | 15.62 µM | O=C(Cn1cc(COc2cc(O)c3c(=O)c4cc(O)ccc4oc3c2)nn1)Nc1ccc(O)cc1O | > 100 µM | – | – | –
23 | 33.16 µM | COc1ccc(NC(=O)Cn2cc(COc3cc(OC(C)=O)c4c(=O)c5ccc(OC)cc5oc4c3)nn2)c(OC)c1 | > 100 µM | – | – | –
24 | 8.31 µM | COc1ccc(NC(=O)Cn2cc(COc3cc(O)c4c(=O)c5cc(OC)ccc5oc4c3)nn2)c(OC)c1 | 65.4 µM | inactive | Non-Toxic | –
25 | 32.33 µM | COc1ccc(NC(=O)Cn2cc(COc3cc(OC(C)=O)c4c(=O)c5cc(Br)ccc5oc4c3)nn2)cc1OC | > 100 µM | – | – | –
26 | 5.23 µM | O=C(Cn1cc(COc2cc(O)c3c(=O)c4ccc(Br)cc4oc3c2)nn1)Nc1ccc(O)c(O)c1 | > 100 µM | – | Non-Toxic | Activity (HepG2 [6]): Dose-dependent effect; inhibition [10]: Active
